Results published in ChEMBL document CHEMBL1122608, “Nitrogen bridgehead compounds. 44. New antiallergic 4H-pyrido[1,2-a]pyrimidin-4-ones. 4” (1984).

Columns and labels:
Rattus norvegicus [1] = test: Antiallergic activity was evaluated by passive cutaneous anaphylaxis test after intra venous administration; insoluble; format: functional, organism-based
Summary of the method: (§1)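 Adult female Sprague-Dawley rats (200 g, five per group) sensitized intradermally at two sites with rat reaginic anti-ovalbumin serum; after 48 h, challenged with chicken ovalbumin 20 mg/kg plus Evans blue 40 mg/kg. Compound iv at 32, 3.2, 0.32 µmol/kg at challenge. Dermal bluing area measured 30 min later; ≥3 doses, ID50 from dose-response regression; Student's t test.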

Rattus norvegicus [2] = test: Antiallergic activity by passive cutaneous anaphylaxis test after intravenous administration.; format: functional; details: read-out: ID50 (the source's name); summary of the method: as §1
Rattus norvegicus [3] = test: Inhibition of histamine release by 50% in rats after intra peritoneal administration; format: functional
Summary of the method: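 Male Sprague-Dawley rats (~250 g, six per group) passively sensitized ip with anti-ovalbumin reaginic serum, challenged 4 h later with ip ovalbumin 1 mg/rat; compound ip 30 s before antigen, ≥3 doses. Peritoneal fluid taken 3 min post-challenge, centrifuged at 150 g; histamine in supernatant measured fluorometrically (autoanalyzer). ID50 from dose-response regression curve; Student's t test.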

Rattus norvegicus [4] = test: Inhibition of Evans blue extravasation by 50% in rats after intra peritoneal administration; format: functional
Summary of the method: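 Male Sprague-Dawley rats (~250 g, six per group) sensitized ip with 1 mL anti-ovalbumin reaginic serum; 4 h later Evans blue iv, then ovalbumin 1 mg/rat ip in Tris buffer. Compound ip 30 s before challenge, ≥3 doses. Peritoneal fluid collected at 3 min; extravasated dye read at 615 nm. ID50 from dose-response regression; Student's t test.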

For CC1CCC(/C=N/c2cccc(Br)c2)=C2NC=C(C(=O)O)C(=O)N21 (centres undefined), the ID50 (Rattus norvegicus [1]) was “Insoluble”.

For CC1CCC(/C=N/c2ccc([N+](=O)[O-])cc2)=C2NC=C(C(=O)O)C(=O)N21 (centres undefined), the ID50 (Rattus norvegicus [1]) was “Insoluble”.

In the case of CC1CCC(/C=N/c2cccc(Cl)c2)=C2NC=C(C(=O)O)C(=O)N21 (centres undefined), the ID50 (Rattus norvegicus [1]) was “Insoluble”.

In the case of Cc1cccc(/N=C/C2=C3NC=C(C(=O)O)C(=O)N3[C@@H](C)CC2)c1, the ED50 (Rattus norvegicus [2]) was 0.02 µmol/kg.

Cc1cccc(/N=C/C2=C3NC=C(C(=O)O)C(=O)N3C(C)CC2)c1 (centres undefined) was tested, and the ED50 (Rattus norvegicus [2]) was 0.8 µmol/kg, the ID50 (Rattus norvegicus [3]) was 2 nmol/kg and the ID50 (Rattus norvegicus [4]) was 130 nmol/kg.

For CC1CCC(/C=N/c2ccccc2)=C2NC(c3ccccc3)=C(/C=C/C(=O)O)C(=O)N21 (centres undefined), the ID50 (Rattus norvegicus [1]) was “Insoluble”.

CC1CCN2C(=O)C(C(=O)O)=CNC2=C1/C=N/c1ccccc1C(=O)O (centres undefined) gave an ED50 (Rattus norvegicus [2]) of 100 µmol/kg.

In the case of CC1CCC(/C=N/c2ccc(Cl)cc2)=C2NC=C(C(=O)O)C(=O)N21 (centres undefined), the ID50 (Rattus norvegicus [1]) was “Insoluble”.

In the case of Cc1ccc(/N=C/C2=C3NC=C(C(=O)O)C(=O)N3C(C)CC2)cc1 (centres undefined), the ED50 (Rattus norvegicus [2]) was 3.6 µmol/kg.

For CC1CCC(/C=N/c2ccc(F)cc2)=C2NC=C(C(=O)O)C(=O)N21 (centres undefined), the ED50 (Rattus norvegicus [2]) was 10.6 µmol/kg.

In the case of Cc1cccc(/N=C/C2=C3NC=C(C(=O)O)C(=O)N3[C@H](C)CC2)c1, the ED50 (Rattus norvegicus [2]) was 66.9 µmol/kg.

CCOC(=O)C1=CNC2=C(/C=N/c3ccccc3C(=O)O)CCC(C)N2C1=O (centres undefined) showed an ED50 (Rattus norvegicus [2]) of 24.8 µmol/kg.

CC1CC(/C=N/c2ccccc2)=C2NC=C(C(=O)O)C(=O)N21 (centres undefined) was tested, and the ED50 (Rattus norvegicus [2]) was 20.2 µmol/kg.

Compound O=C(O)C1=CNC2=C(/C=N/c3ccccc3)CCN2C1=O has an ED50 (Rattus norvegicus [2]) of 15.4 µmol/kg.

C[C@@H]1CC/C(=N\Nc2ccccc2)c2ncc(/C=C/C(=O)O)c(=O)n21 showed an ED50 (Rattus norvegicus [2]) greater than 100 µmol/kg.

C[C@H]1CC/C(=N\Nc2ccccc2)c2ncc(C(=O)O)c(=O)n21 gave an ED50 (Rattus norvegicus [2]) of 0.3 µmol/kg, an ID50 (Rattus norvegicus [3]) of 1 nmol/kg and an ID50 (Rattus norvegicus [4]) of 5 nmol/kg.

CC1CCC(/C=N/c2ccc(C(=O)O)cc2)=C2NC=CC(=O)N21 (centres undefined) was tested, and the ED50 (Rattus norvegicus [2]) was greater than 100 µmol/kg.

CC1CCC(=NNc2ccccc2)c2ncc(C(=O)O)c(=O)n21 (centres undefined) gave an ED50 (Rattus norvegicus [2]) of 0.6 µmol/kg.

C[C@H]1CC/C(=N\Nc2ccccc2)c2ncc(/C=C/C(=O)O)c(=O)n21 was tested, and the ED50 (Rattus norvegicus [2]) was 0.15 µmol/kg.

In the case of CC1CCC(/C=N/c2ccc(CC(=O)O)cc2)=C2NC=C(C(=O)O)C(=O)N21 (centres undefined), the ED50 (Rattus norvegicus [2]) was 5.8 µmol/kg, the ID50 (Rattus norvegicus [3]) was 110 nmol/kg and the ID50 (Rattus norvegicus [4]) was 280 nmol/kg.

In the case of CC1CCC(/C=N/c2ccccc2O)=C2NC=C(C(=O)O)C(=O)N21 (centres undefined), the ED50 (Rattus norvegicus [2]) was 4.11 µmol/kg.

In the case of Cc1nc2n(c(=O)c1/C=C/C(=O)O)C(C)CC/C2=N\Nc1ccccc1 (centres undefined), the ED50 (Rattus norvegicus [2]) was 0.29 µmol/kg.

In the case of CC1CCC(/C=N/c2ccc3ccccc3c2)=C2NC=C(C(=O)O)C(=O)N21 (centres undefined), the ID50 (Rattus norvegicus [1]) was “Insoluble”.

CC1CCC(/C=N/c2cccc(C(=O)O)c2)=C2NC=CC(=O)N21 (centres undefined) was tested, and the ED50 (Rattus norvegicus [2]) was greater than 100 µmol/kg.

CCOc1ccc(/N=C/C2=C3NC=C(C(=O)O)C(=O)N3C(C)CC2)cc1 (centres undefined) gave an ED50 (Rattus norvegicus [2]) of 8.96 µmol/kg.

With CC1CCC(/C=N/c2cccnc2)=C2NC=C(C(=O)O)C(=O)N21 (centres undefined) the ED50 (Rattus norvegicus [2]) was 2.4 µmol/kg, the ID50 (Rattus norvegicus [3]) was 100 nmol/kg and the ID50 (Rattus norvegicus [4]) was 360 nmol/kg.

With CCOc1cccc(/N=C/C2=C3NC=C(C(=O)O)C(=O)N3C(C)CC2)c1 (centres undefined) the ID50 (Rattus norvegicus [1]) was “Insoluble”.

In the case of CC1CCCc2ncc(C(=O)O)c(=O)n21 (centres undefined), the ED50 (Rattus norvegicus [2]) was 240 µmol/kg.

In the case of CC1CC(/C=N/c2ccccc2C(=O)O)=C2NC=C(C(=O)O)C(=O)N2C1 (centres undefined), the ED50 (Rattus norvegicus [2]) was 48.1 µmol/kg.

In the case of COc1ccc(/N=C/C2=C3NC=C(C(=O)O)C(=O)N3C(C)CC2)cc1 (centres undefined), the ID50 (Rattus norvegicus [1]) was “Insoluble”.

O=C(O)c1cnc2n(c1=O)CCCC/C2=N\Nc1ccccc1 was tested, and the ED50 (Rattus norvegicus [2]) was 14.4 µmol/kg.

C[C@@H]1CC/C(=N\Nc2ccccc2)c2ncc(C(=O)O)c(=O)n21 gave an ED50 (Rattus norvegicus [2]) of 54.8 µmol/kg.

Work on CC1CCC(/C=N/c2ccccc2F)=C2NC=C(C(=O)O)C(=O)N21 (centres undefined) yielded an ED50 (Rattus norvegicus [2]) of 14.5 µmol/kg.

With CC1CCC(/C=N/c2ccccc2C(=O)O)=C2NC=C(C(=O)O)C(=O)N21 (centres undefined) the ED50 (Rattus norvegicus [2]) was 1.11 µmol/kg, the ID50 (Rattus norvegicus [3]) was 10 nmol/kg and the ID50 (Rattus norvegicus [4]) was 140 nmol/kg.

In the case of CCOC(=O)C1=CNC2=C(/C=N/c3ccccc3)CCC(C)N2C1=O (centres undefined), the ID50 (Rattus norvegicus [1]) was “Insoluble”.

In the case of CC1CCN2C(=O)C(C(=O)O)=CNC2=C1/C=N/c1ccccc1 (centres undefined), the ID50 (Rattus norvegicus [1]) was “Insoluble”.

O=C(O)C1=CNC2=C(/C=N/c3ccccc3C(=O)O)CCCN2C1=O was tested, and the ED50 (Rattus norvegicus [2]) was 22.9 µmol/kg.

CCOC(=O)C1=CNC2=C(/C=N/c3ccc(C(=O)O)cc3)CCC(C)N2C1=O (centres undefined) gave an ED50 (Rattus norvegicus [2]) of 67.1 µmol/kg.

With CC1CCC(/C=N/c2ccc(C(F)(F)F)cc2)=C2NC=C(C(=O)O)C(=O)N21 (centres undefined) the ED50 (Rattus norvegicus [2]) was greater than 100 µmol/kg.

For CC1CCC(/C=N/c2ccc(O)cc2)=C2NC=C(C(=O)O)C(=O)N21 (centres undefined), the ED50 (Rattus norvegicus [2]) was 1.2 µmol/kg.

Compound CC1CC/C(=N\Nc2ccccc2)c2ncc(/C=C/C(=O)O)c(=O)n21 (centres undefined) has an ED50 (Rattus norvegicus [2]) of 0.27 µmol/kg.

O=C([O-])c1cc(=O)c2c(OCC(O)COc3cccc4oc(C(=O)[O-])cc(=O)c34)cccc2o1.[Na+].[Na+] [CROMOLYN SODIUM] showed an ED50 (Rattus norvegicus [2]) of 1 µmol/kg, an ID50 (Rattus norvegicus [3]) of 16 nmol/kg and an ID50 (Rattus norvegicus [4]) of 55 nmol/kg.

In the case of CC1CCC(/C=N/c2ccccc2)=C2NC=C(C(=O)O)C(=O)N21 (centres undefined), the ID50 (Rattus norvegicus [1]) was “Insoluble”.

CC1CCC(/C=N/c2ccc(Br)cc2)=C2NC=C(C(=O)O)C(=O)N21 (centres undefined) was tested, and the ID50 (Rattus norvegicus [1]) was “Insoluble”.

O=C(O)C1=CNC2=C(/C=N/c3ccccc3C(=O)O)CCCCN2C1=O showed an ED50 (Rattus norvegicus [2]) of 68.7 µmol/kg.

CCOC(=O)C1=CNC2=C(/C=N/c3cccc(C(=O)O)c3)CCC(C)N2C1=O (centres undefined) showed an ED50 (Rattus norvegicus [2]) of 100 µmol/kg.

CC(=O)c1ccc(/N=C/C2=C3NC=C(C(=O)O)C(=O)N3C(C)CC2)cc1 (centres undefined) showed an ED50 (Rattus norvegicus [2]) of 0.75 µmol/kg.
